Tests used:
[1] = target: Transthyretin (Homo sapiens) (UniProt P02766); assay: Inhibition of L55P TTR fibril formation was measured at OD400.; format: functional
Method in brief: (§1)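 Stagnant fibril formation assay. TTR at 0.4 mg/mL in 10 mM sodium phosphate, 100 mM KCl, 1 mM EDTA, pH 7.6, was preincubated 30 min at 37 °C with compound added from DMSO stock. Acetate buffer then lowered the pH to 4.2 (wild type) or 5 (V30M, L55P), and samples stood unagitated 72 h at 37 °C. After vortexing, turbidity was read at 400 nm and expressed as percent of the no-inhibitor sample. Triplicates.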

[2] = target: Transthyretin (Homo sapiens) (UniProt P02766); assay: Inhibition of V30M TTR fibril formation at OD400; format: functional; method in brief: as §1
[3] = target: Transthyretin (Homo sapiens) (UniProt P02766); assay: Inhibition of wild type TTR fibril formation at OD400; format: functional; method in brief: as §1
[4] = Second dissociation constant of the binding of compound to V30M TTR; format: functional
Method in brief: (§2)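 Isothermal titration calorimetry at pH 7.6 (100 mM phosphate, 100 mM KCl, 1 mM EDTA). A 435 µM ligand solution in this buffer, concentration set by ε280 = 10 400 M-1 cm-1, was titrated into cells holding 21.1 µM wild type, 20.1 µM V30M or 20.0 µM L55P TTR.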

[5] = target: Transthyretin (Homo sapiens) (UniProt P02766); assay: First dissociation constant of the binding of compound to L55P TTR; format: functional; method in brief: as §2
[6] = target: Transthyretin (Homo sapiens) (UniProt P02766); assay: Second dissociation constant of the binding of compound to wild type TTR; format: functional; method in brief: as §2
[7] = target: Transthyretin (Homo sapiens) (UniProt P02766); assay: Second dissociation constant of the binding of compound to L55P TTR; format: functional; method in brief: as §2
[8] = First dissociation constant of the binding of compound to V30M TTR; format: functional; method in brief: as §2
[9] = target: Transthyretin (Homo sapiens) (UniProt P02766); assay: First dissociation constant of the binding of compound to wild type TTR; format: functional; method in brief: as §2
[10] = target: Transthyretin (Homo sapiens) (UniProt P02766); assay: (§3) Quaternary structure of the soluble protein after incubation of 3.6 uM of compound; format: functional
[11] = target: Transthyretin (Homo sapiens) (UniProt P02766); assay: Quaternary structure of the soluble protein after incubation of 10.8 uM of compound
[12] = target: Transthyretin (Homo sapiens) (UniProt P02766); assay: as §3; format: functional; remark: listed apart in the source
[13] = target: Transthyretin (Homo sapiens) (UniProt P02766); assay: as §3; format: functional; remark: listed apart in the source
[14] = target: Transthyretin (Homo sapiens) (UniProt P02766); assay: Quaternary structure of the soluble protein after incubation of 3.6 uM L55P TTR with 10.8 uM of compound; format: functional
Method in brief: (§4)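 3.6 µM TTR (wild type, V30M or L55P) was held 72 h with 10.8 µM compound under stagnant fibril formation conditions at the variant's pH maximum. Precipitate was removed by spinning at 14 000 rpm, and the supernatant was analysed by analytical ultracentrifugation to give % tetramer, monomer and aggregate and MW.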

[15] = target: Transthyretin (Homo sapiens) (UniProt P02766); assay: Quaternary structure of the soluble protein after incubation of 3.6 uM wild type TTR with 10.8 uM of compound; format: functional; method in brief: as §4
[16] = target: Transthyretin (Homo sapiens) (UniProt P02766); assay: Quaternary structure of the soluble protein after incubation of 3.6 uM V30M TTR with 10.8 uM of compound; format: functional; method in brief: as §4

SMILES	Formation [1]	Formation [2]	Formation [3]	further results
CCCc1ccccc1Nc1c(Cl)cccc1Cl	90%	85%	100%	
O=C(O)Cc1ccccc1Nc1c(Cl)cccc1Cl	72%	33%	35%	Kd2 [4]: 3.9 µM; Kd1 [5]: 380 nM; Kd2 [6]: 1200 nM; Kd2 [7]: 6.18 µM; Kd1 [8]: 160 nM; Kd1 [9]: 60 nM
O=C(O)c1ccccc1Nc1c(Cl)cccc1Cl		27%	30%	
CCc1ccccc1Nc1c(Cl)cccc1Cl	85%	70%	82%	
ClCCc1ccccc1Nc1c(Cl)cccc1Cl	90%	70%	75%	
OCCc1ccccc1Nc1c(Cl)cccc1Cl	90%	62%	60%	
CC(C)c1ccccc1Nc1c(Cl)cccc1Cl	90%	80%	85%	
O=C(O)Cc1ccccc1Nc1c(Cl)cc(C(=O)O)cc1Cl	45%	28%	32%	Tetramer [10]: > 95%; Monomer [11]: 5%; Tetramer [12]: 95%; Tetramer [13]: 95%
NC(=O)Cc1ccccc1Nc1c(Cl)cccc1Cl		67%	65%	
O=C(O)c1ccccc1Nc1cc(Cl)cc(Cl)c1	50%	30%	34%	
COC(=O)Cc1ccccc1Nc1c(Cl)cccc1Cl	90%	90%	78%	
O=C(O)c1cc(Cl)c(Nc2ccc([N+](=O)[O-])cc2)c(Cl)c1	75%	33%	40%	Tetramer [14]: > 95%; Aggregate [15]: 7%; Tetramer [15]: 93%; Aggregate [16]: 10%; Tetramer [16]: 90%
O=C(O)Cc1ccccc1Nc1cc(Cl)cc(Cl)c1	53%	27%	30%	Tetramer [10]: > 95%; Aggregate [11]: 24%; Tetramer [12]: 76%; Tetramer [13]: > 95%
